Screens deposited in PubChem BioAssay by several laboratories.
A selection: hits, their analogues and other compounds. The true share with any hit is near 3.8%.
MPTP inh – inhibitors of mitochondrial permeability transition pore; 1.4% of 360,000 active; isolated mouse mitochondria, Ca2+ swelling absorbance, 30 min; AID 602449; inhibition, % at 10 µM;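 active means inhibition of 50% or more, scaled per plate between neutral and stimulator controls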;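 further: 0% = DMSO wells given calcium and 100% = 1 mM EGTA wells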
OX1R antag-1 – antagonists of human orexin 1 receptor. O43613. CHO/OX1R cells, Fluo-8 calcium fluorescence, orexin A. inhibition, % at 5 µM. 0.43% of 330,000 active. AID 434989;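 active means inhibition above its plate's threshold, mean inhibition of all tested compounds on the plate plus 3 SD, cut at about 37% in these data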;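 further: 0% = orexin A challenge wells and 100% = SB-334867-A antagonist wells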
Target sequence (O43613 whole entry, looked up): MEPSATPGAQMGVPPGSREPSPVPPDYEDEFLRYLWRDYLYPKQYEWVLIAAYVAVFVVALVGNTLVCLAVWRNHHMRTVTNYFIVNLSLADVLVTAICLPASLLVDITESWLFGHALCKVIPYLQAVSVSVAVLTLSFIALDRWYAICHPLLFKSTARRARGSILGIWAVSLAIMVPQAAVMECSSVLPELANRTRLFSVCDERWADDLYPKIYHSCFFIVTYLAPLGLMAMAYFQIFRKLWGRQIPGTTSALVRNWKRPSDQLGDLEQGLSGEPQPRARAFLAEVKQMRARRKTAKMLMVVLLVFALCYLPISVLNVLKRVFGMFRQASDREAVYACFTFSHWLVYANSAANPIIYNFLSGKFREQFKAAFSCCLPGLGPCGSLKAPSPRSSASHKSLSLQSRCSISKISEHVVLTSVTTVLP
CHO parental Ca – counter-screen: ATP calcium response change in parental CHO cells. 0.63% of 330,000 active. AID 463079. parental CHO-K1, ATP-induced calcium, Fluo-8 fluorescence. inhibition, % at 5.6 µM;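 active means inhibition above that plate's mean sample inhibition plus 3 SD, cut at about 26% in these data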;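 further: 0% = ATP-challenged DMSO wells and 100% = DMSO wells without ATP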
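test system = CHO parental line | reagent = ATP stimulus | measured by = intracellular calcium via Fluo-8 no-wash fluorescent dye | control set = ATP and no-ATP DMSO wells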
OX1R antag-2 – antagonists of human orexin 1 receptor (OX1R); OX1R-expressing cells, FRET antagonist read-out; 1.8% of 330,000 active; AID 485270; inhibition, % at 6.6 µM; O43613; in the data active means inhibition mostly above about 38%, no sharp cut-off; inactive means mostly below about 40%;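 further: 0% = agonist challenge alone and 100% = reference antagonist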
GPR7 antag – blocks human GPR7 receptor signaling. GPR7-expressing cells, fluorescence antagonist assay. 1.1% of 290,000 active. P48145. inhibition, % at 4.4 µM; in the data active means inhibition above about 16%, passing the limit was not always enough;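 further: cells stimulated with the agonist NPW; 0% = agonist with vehicle and 100% = vehicle without agonist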
* marks the source's active call; other numbers are inactive results; . = no result shown.

SMILES	MPTP inh	OX1R antag-1	CHO parental Ca	OX1R antag-2	GPR7 antag
CCOC(=O)N1CCN(C2=C(NS(=O)(=O)c3ccc(Br)cc3)C(=O)c3ccccc3C2=O)CC1	1	.	.	.	.
CC(C(=O)N1CCOCC1)n1cc([N+](=O)[O-])cn1 (stereo not given)	0	-8	-3	8	7
CC(C)N1CCN(Cc2cccc(-n3cccn3)c2)CC1CCO (stereo not given)	3	-16	-3	3	-6
CN(CC(=O)Nc1ccccc1Br)C(=O)COc1ccc2ccccc2c1	0	1	-16	41*	.
Cc1ccccc1N(C(=O)c1snc(C(N)=O)c1N)C(C(=O)NCC1CCCO1)c1ccc(F)cc1 (stereo not given)	1	-16	-12	0	-4
CC(=O)Nc1cccc(NC(=O)Cc2nc(-c3ccccc3)sc2-c2ccc(C)cc2)c1	3	13	-2	68*	16
CS(=O)(=O)c1cccc(S(=O)(=O)N2CCCCCC2)c1	1	-13	-16	19	-7
O=C(Cc1ccc(Cl)cc1Cl)OCC(=O)N1CCN(C(=O)c2ccco2)CC1	1	-24	-5	13	-3
O=C(Nc1ccccc1O)c1ccccc1O	29	9	37*	13	-2
Cc1cc(C(=O)N/N=C/c2cccs2)no1	0	-4	-7	11	8
Nc1scc2c(C(=O)N/N=C/c3ccc(Cl)cc3)nn(-c3ccccc3)c(=O)c12	3	-1	-2	47*	-5
CCN1CCN(C(c2cccs2)C(C)NC(=S)Nc2cccc(C)c2C)CC1 (stereo not given)	2	-14	-14	12	-3
CCN(c1ccccc1)C1(O)C(=O)c2ccccc2C1=O	2	-14	-2	12	20*
Cc1ccc(-n2c(SC3CCOC3=O)nc3ccccc3c2=O)cc1 (stereo not given)	.	-17	-15	-3	-17
Cc1ccccc1-c1csc(C(C)(O)c2cccnc2)n1 (stereo not given)	1	.	.	.	.
O=C(CCC1CCCC1)N1CCC(N2CCCCCC2)CC1	0	-9	-7	12	2
CCOc1ccc(N=NC2C(=O)N(C(N)=S)N=C2C)cc1 (stereo not given)	1	-20	-12	1	-5
COc1ccc(CNC(=O)[C@@H](NC(=O)C2CCN(C(=O)[C@@H](N)Cc3ccccc3)CC2)C(C)C)cc1	0	2	7	9	-1
CCc1nc2ccc(C(=O)Nc3ccc4c(c3)OCC(=O)N4)cn2c1N(C)Cc1nccn1C	3	.	.	.	.
COc1ccc(NC(=O)Nc2ccc([N+](=O)[O-])cc2)cn1	38	15	43*	34	-3
CN(C)c1ccc(/C=C2\CCC/C(=C\c3ccccc3)C2=O)cc1	3	37	51*	24	-1
CN1C(=O)N(CC(=O)N2CCN(S(=O)(=O)c3ccc(Cl)s3)CC2)C(=O)C12CCCCC2	3	-22	-17	3	.
Oc1ccccc1CNc1ccc(Br)cn1	-1	12	1	30	69*
CSc1nnc(-c2ccc([N+](=O)[O-])cc2)o1	0	-3	-9	62*	-6
CCCC(c1nnnn1Cc1ccc(OC)cc1)N1CCN(C(=O)c2ccco2)CC1 (stereo not given)	1	-1	-2	42	9
SMILES	MPTP inh	OX1R antag-1	CHO parental Ca	OX1R antag-2	GPR7 antag
Cc1cc2nc(C(C)(C)C)c(Cc3ccsc3)n2c(C)c1Br	1	.	.	.	.
CCOc1ccc2cc(S(=O)(=O)n3ccnc3C)ccc2c1	-1	-3	16	15	0
O=C(Nc1ccc2c(c1)OCO2)c1cnn2cccnc12	0	1	-3	-1	17*
CC(C)C(NS(=O)(=O)c1cccc2nsnc12)C(=O)NC1CCCCC1C (stereo not given)	0	-7	-12	46*	-1
CN(C)c1ncnc2sc(-c3ccccc3)cc12	1	-23	-16	64*	-12
O=C(Nc1ccccc1)N(CCCN1CCOCC1)Cc1cccs1	2	-21	-10	6	-7
Cc1oc(-c2ccc(Cl)cc2)nc1CS(=O)CC(=O)NCCCN1CCCC(C)C1 (stereo not given)	-1	-20	-4	-1	-8
CN(CCO)c1cc(Sc2nc3ccccc3s2)c2nonc2c1[N+](=O)[O-]	3	70*	88*	67*	-11
O=C(CSc1nc2ccccc2c(=O)[nH]1)Nc1ccc(C(=O)O)cc1	-1	4	-3	7	20*
CN1CCN(C(=O)/C=C/c2ccc([N+](=O)[O-])cc2)CC1	1	-7	-10	61*	-5
COc1cccc(CNC(=O)[C@@H]2CCCN2C(=O)[C@H]2CCCCN2C(=O)c2cccc3ccccc23)c1	0	.	.	.	.
CCOC(=O)CC(NC(=O)c1cccc2c1C(=O)N(Cc1cccnc1)C2)c1ccc(OC(C)C)cc1 (stereo not given)	0	-16	-3	48*	-11
c1ccc(-c2cc(CSc3nc4ccccc4[nH]3)on2)cc1	41	75*	44*	89*	-8
Cn1c2ccccc2c(=O)c2cc(C#CC3=CCCCC3)ccc21	0	0	-29	37*	.
O=C(OCn1ncc(Cl)c(Cl)c1=O)c1cccc(C(F)(F)F)c1	-1	52*	81*	6	16
CCc1ccc(NC(=S)NCc2ccccc2)cc1	0	-11	13	15	9
CN(C(=O)COC(=O)c1ccc2c(c1)OCO2)c1c(N)n(Cc2ccccc2)c(=O)[nH]c1=O	-2	-21	-5	11	.
CN(C)CCCN(C(=O)c1ccc(C(=O)c2ccccc2)cc1)c1nc2ccc(F)cc2s1	27	-5	0	10	12
O=c1[nH]c(=O)c2cc([N+](=O)[O-])cc([N+](=O)[O-])c2[nH]1	0	-14	-7	52*	-4
O=C1c2ccccc2C(=O)c2c1cccc2N(CCO)CCO	4	-18	-10	59*	-14
CCCCNC(=O)c1ccc2c(c1)S(=O)(=O)c1ccccc1C2=O	-1	.	.	.	-8
O=C(COC(=O)C1CC2CCCC(C1)C2=O)NNC(=O)c1ccc([N+](=O)[O-])cc1 (stereo not given)	0	-15	0	69*	.
CSc1nnc(CCNS(=O)(=O)c2ccc(Br)cc2)n1C	-2	3	-3	9	-3
COc1ccc(C(=O)N2CCc3ccccc32)cc1	-2	-27	-4	17	17*
O=C(NCCc1ccccc1)c1ccccc1NC(=O)C1CCCO1 (stereo not given)	1	-5	-1	2	20*
O=C(Nc1nc(-c2nc3ccccc3s2)cs1)c1ccc(S(=O)(=O)N2CCOCC2)cc1	9	11	32*	67*	1
Cc1ccc(/C=C/S(=O)(=O)NCc2ccc(F)cc2)cc1	-2	-9	-10	32	-7
CCC(C)Sc1nnc(CSc2nc3nc(C)cc(C)n3n2)o1 (stereo not given)	1	-17	-16	14	-13
COc1ccc(CCNC(=O)CNCC2CCCCC2)cc1OC	0	-17	-19	11	0
COc1cccc(NC(=O)CN2C(=O)NC3(CCc4ccccc43)C2=O)c1 (stereo not given)	-1	3	-4	-2	.
